Assay results from ChEMBL document CHEMBL1141802, “Sesquiterpenoid metabolites with antiplasmodial activity from a Caribbean gorgonian coral, Eunicea sp” (J Nat Prod, 2005).
Converted amounts (≈) assume the structure as drawn. The source made the active and inactive calls. No cut-off for these calls is given here.

Experiments:
[1] = test system: Mycobacterium tuberculosis; test: Antimicrobial activity against Mycobacterium tuberculosis H37Rv at 6.25 ug/mL; assay type: functional, organism-based
[2] = target: Cyclin-dependent kinase 1/cyclin B1 (Homo sapiens) (UniProt P06493+P14635); test: Inhibition of Cdc2/cyclin B
Sequence of Cyclin-dependent kinase 1/cyclin B1 (Homo sapiens) (P06493 whole entry, looked up): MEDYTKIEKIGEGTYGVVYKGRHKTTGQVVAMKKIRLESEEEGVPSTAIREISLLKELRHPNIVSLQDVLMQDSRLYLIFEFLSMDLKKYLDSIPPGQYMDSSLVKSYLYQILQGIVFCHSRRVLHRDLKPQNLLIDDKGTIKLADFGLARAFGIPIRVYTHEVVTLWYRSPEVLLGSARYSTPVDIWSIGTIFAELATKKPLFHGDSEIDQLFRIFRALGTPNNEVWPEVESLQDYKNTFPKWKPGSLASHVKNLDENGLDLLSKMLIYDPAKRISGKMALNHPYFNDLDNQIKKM
Sequence of Cyclin-dependent kinase 1/cyclin B1 (Homo sapiens) (P14635 whole entry, looked up): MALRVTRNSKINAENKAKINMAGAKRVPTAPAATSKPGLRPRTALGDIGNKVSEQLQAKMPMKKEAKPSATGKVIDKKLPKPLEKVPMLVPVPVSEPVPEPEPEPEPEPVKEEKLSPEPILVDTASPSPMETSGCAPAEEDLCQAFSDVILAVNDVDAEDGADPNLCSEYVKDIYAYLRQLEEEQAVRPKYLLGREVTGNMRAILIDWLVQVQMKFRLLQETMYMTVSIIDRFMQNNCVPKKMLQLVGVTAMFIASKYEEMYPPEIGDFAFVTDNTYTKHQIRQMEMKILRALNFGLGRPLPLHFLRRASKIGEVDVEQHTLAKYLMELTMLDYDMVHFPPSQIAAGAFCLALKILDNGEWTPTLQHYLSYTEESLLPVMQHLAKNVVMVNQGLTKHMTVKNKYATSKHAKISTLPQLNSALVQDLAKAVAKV

[3] = test system: Plasmodium falciparum; test: Antimalarial activity against chloroquine-resistant Plasmodium falciparum W2 by Picogreen dye fluorimetry; assay type: functional, organism-based
Method in brief: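 Fluorometric growth-inhibition assay on chloroquine-resistant W2 strain, detecting parasite DNA by PicoGreen intercalation. Result expressed as IC50 in μg/mL.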

[4] = test system: M-phase inducer phosphatase (Cdc25); test: Inhibition of Cdc25
[5] = test system: CCRF-CEM; test: Cytotoxicity against human CCRF-CEM cells; assay type: functional, cell-based
[6] = Cytotoxicity against human […] cells; assay type: functional, cell-based
[7] = test system: MOLT-4; test: Cytotoxicity against human MOLT4 cells; assay type: functional, cell-based
[8] = test system: HL-60(TB); test: Cytotoxicity against human HL-60(TB) cells; assay type: functional, cell-based
[9] = test system: MCF7; test: Cytotoxicity against human MCF7 cells; assay type: functional, cell-based

SMILES | Activity [1] | IC50 [3] | also measured
C=C1CC[C@@H](C(C)=O)[C@@H](OC(=O)/C=C/C(C)(C)O)/C=C(\C)CCC1=O | inactive | 16 µg/mL (≈ 45.9 µM) | Activity [2]: inactive; Activity [4]: inactive
C=C1CC[C@H](O)[C@@]2(C)CC[C@@H](C(C)=O)[C@@H](OC(=O)/C=C/C(C)(C)O)[C@H]12 | inactive | 10 µg/mL (≈ 28.5 µM) | 
C=C1CC[C@H](O)[C@@]2(C)CC[C@@H]3[C@@H](OC(=O)[C@H]3C)[C@H]12 | inactive | 14 µg/mL (≈ 55.9 µM) | 
C=C1CC[C@@H](C(C)=O)[C@@H](OC(=O)/C=C/C(C)(C)O)/C=C(\C)CC[C@@H]1O |  | 14 µg/mL (≈ 39.9 µM) | Activity [2]: inactive; Activity [4]: inactive
C=C1CC[C@@H]2[C@H](/C=C(\C)CC[C@@H]1O)OC(=O)[C@H]2C |  | 18 µg/mL (≈ 71.9 µM) | IC50 [5]: 31.3 µg/mL (≈ 125 µM); IC50 [6]: 90.4 µg/mL (≈ 361 µM); IC50 [7]: 19.6 µg/mL (≈ 78.3 µM); IC50 [8]: 51.5 µg/mL (≈ 206 µM); IC50 [9]: 82.2 µg/mL (≈ 328 µM)
C=C[C@@]1(C)CC[C@@H](C(C)=O)[C@@H](OC(=O)/C=C/C(C)(C)O)[C@@H]1C(=C)C | inactive |  | 
C=C[C@@]1(C)CCC2=C(C)C(=O)O[C@H]2[C@@H]1C(=C)C |  | > 50 µg/mL | 
